Measured values collected from several papers.
Each line is one published result; the experiments were not run side by side.
BRAF: Serine/threonine-protein kinase B-raf (BRAF, Homo sapiens, UniProt P15056)
BRAF V600E: Serine/threonine-protein kinase B-raf (BRAF, Homo sapiens, UniProt P15056, V600E)

O=C(CSc1nc2nccnc2c(=O)n1CCc1ccccc1)Nc1nccs1 — inhibition (BRAF; enzyme activity, inhibitor; 10 µM): 9%
Cc1ccc(C(CS(=O)(=O)c2ccccc2)=NNC2=NC(=O)C(=NNc3ccccc3)S2)cc1 — inhibition (BRAF V600E; enzyme activity, inhibitor, ATP luminescence; 0.1 µM): 54%
CCOc1cc(-c2nncn2C)ccc1Nc1ncc2cc(C)nc(NCC(C)(C)C)c2n1 — inhibition (BRAF; cell-free assay, TR-FRET; 1 µM): ≤ 15%
Cn1cncc1C1=CN(c2ncnc3[nH]cnc23)CCS1 — inhibition (BRAF; enzyme activity, inhibitor, radiometric; 2 µM): 35.1%
CS(=O)(=O)Nc1cccc(-c2csc(NC(=O)CSc3nc4nccnc4c(=O)n3CCc3ccccc3)n2)c1 — inhibition (BRAF V600E; enzyme activity, inhibitor; 10 µM): 2%
Cc1ccc(C(CS(=O)(=O)c2ccccc2)=NNC2=NC(=O)C(=NNc3ccc(Cl)cc3)S2)cc1 — inhibition (BRAF V600E; enzyme activity, inhibitor, ATP luminescence; 10 µM): 83%
COc1cc(-c2cc(-c3ccc(N4CCNCC4)cc3)cnc2N)cc(OC)c1OC — inhibition (BRAF V600E; enzyme activity, inhibitor; 1 µM): 18%
CN(C)C1CCN(CC#Cc2nn(C3CCCC3)c3nc(NCc4ccccc4)ncc23)C1 (stereo not shown) — inhibition (BRAF; enzyme activity, inhibitor, FRET; 10 µM): 1%
COc1cc2ncnc(Nc3ccc(Oc4ccccc4)cc3C)c2cc1OC — inhibition (BRAF; enzyme activity, inhibitor; 1 µM): 7%
Cc1ccc(N=Nc2sc(NN=C(CS(=O)(=O)c3ccccc3)c3ccc(C)cc3)nc2C)cc1 — inhibition (BRAF V600E; enzyme activity, inhibitor, ATP luminescence; 10 nM): 29%
